# ChEMBL document CHEMBL3091319, “Chemical synthesis and biological validation of immobilized protein kinase inhibitory Leucettines” (Eur J Med Chem, 2013)
# The source made the active and inactive calls. The rule behind the calls is not given here.
# Columns and labels:
# Mus musculus = organism: Mus musculus; test: Binding affinity to GSK3 in mouse brain extracts by Western blot analysis; type: tissue-based
# How it was run: (§1)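 Mouse brains homogenized and sonicated in Mops pH 7.2 buffer with β-glycerophosphate, phosphatase and protease inhibitors, spun 15 min at 17,000×g at 4 °C. Extract (1 or 2 mg total protein) rotated 30 min at 4 °C with ligand-linker coupled via amine to CNBr-activated Sepharose. Beads washed 4×, boiled 3 min in LDS/DTT, then 10% Bis-Tris SDS-PAGE and immunoblot with specific antibodies and ECL.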
# [1] = target: Dual specificity tyrosine-phosphorylation-regulated kinase 1A (Mus musculus) (UniProt Q61214); test: Binding affinity to DYRK1A in mouse brain extracts by Western blot analysis; type: tissue-based; how it was run: as §1
# [2] = target: Glycogen synthase kinase-3 (Sus scrofa, UniProt B2LUN4+I6LNT8); test: Inhibition of porcine brain GSK-3alpha/beta using YRRAAVPPSPSLSRHSSPHQSpEDEEE as substrate
# How it was run: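 Reaction harvested onto P81 paper, washed in 1% phosphoric acid, and scintillation-counted. Blanks subtracted; activity as % of the no-inhibitor activity, with DMSO controls. IC50 from dose-response curves.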
# [3] = target: T1, Dual specificity tyrosine-phosphorylation-regulated kinase 3 (Homo sapiens, UniProt O43781); test: Inhibition of human recombinant DYRK3 expressed in Escherichia coli using GRSRSRSRSRSR as substrate
# T1 sequence (O43781 whole entry): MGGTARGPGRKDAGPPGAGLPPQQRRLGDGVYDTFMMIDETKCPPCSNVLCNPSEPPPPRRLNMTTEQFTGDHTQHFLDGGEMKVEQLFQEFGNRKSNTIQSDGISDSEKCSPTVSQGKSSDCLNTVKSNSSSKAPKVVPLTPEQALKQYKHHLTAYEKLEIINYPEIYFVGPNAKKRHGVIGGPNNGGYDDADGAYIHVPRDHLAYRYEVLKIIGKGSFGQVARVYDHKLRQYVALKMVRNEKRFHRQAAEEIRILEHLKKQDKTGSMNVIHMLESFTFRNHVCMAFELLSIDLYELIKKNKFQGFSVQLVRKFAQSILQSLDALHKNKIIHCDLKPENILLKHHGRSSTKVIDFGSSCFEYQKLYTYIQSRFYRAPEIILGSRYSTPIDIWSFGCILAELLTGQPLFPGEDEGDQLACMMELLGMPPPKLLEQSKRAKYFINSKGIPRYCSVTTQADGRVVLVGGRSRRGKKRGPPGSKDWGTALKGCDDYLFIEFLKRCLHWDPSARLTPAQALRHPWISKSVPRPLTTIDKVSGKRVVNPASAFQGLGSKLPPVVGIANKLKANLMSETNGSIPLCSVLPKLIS
# [4] = target: T2, Dual specificity tyrosine-phosphorylation-regulated kinase 2 (Homo sapiens, UniProt Q92630); test: Inhibition of human recombinant DYRK2 expressed in Escherichia coli using GRSRSRSRSRSR as substrate
# T2 sequence (Q92630 whole entry): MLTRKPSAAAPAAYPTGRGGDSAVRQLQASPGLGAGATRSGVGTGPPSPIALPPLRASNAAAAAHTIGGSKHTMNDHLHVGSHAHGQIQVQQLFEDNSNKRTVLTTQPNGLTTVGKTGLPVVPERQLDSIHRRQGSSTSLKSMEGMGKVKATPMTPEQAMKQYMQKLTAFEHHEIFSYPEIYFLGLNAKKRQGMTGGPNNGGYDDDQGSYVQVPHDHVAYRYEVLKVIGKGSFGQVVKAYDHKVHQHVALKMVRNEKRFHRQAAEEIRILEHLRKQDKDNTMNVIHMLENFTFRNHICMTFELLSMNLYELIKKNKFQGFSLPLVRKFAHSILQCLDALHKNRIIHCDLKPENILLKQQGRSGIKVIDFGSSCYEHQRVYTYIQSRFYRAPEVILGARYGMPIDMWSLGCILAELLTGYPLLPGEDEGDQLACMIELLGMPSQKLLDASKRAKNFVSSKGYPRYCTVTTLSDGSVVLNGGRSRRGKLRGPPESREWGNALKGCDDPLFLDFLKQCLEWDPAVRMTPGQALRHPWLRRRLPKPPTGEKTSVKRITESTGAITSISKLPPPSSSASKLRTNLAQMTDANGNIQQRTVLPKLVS
# [5] = target: Dual specificity tyrosine-phosphorylation-regulated kinase 1B (Homo sapiens, UniProt Q9Y463)
# Dual specificity tyrosine-phosphorylation-regulated kinase 1B, sequence (Q9Y463 whole entry): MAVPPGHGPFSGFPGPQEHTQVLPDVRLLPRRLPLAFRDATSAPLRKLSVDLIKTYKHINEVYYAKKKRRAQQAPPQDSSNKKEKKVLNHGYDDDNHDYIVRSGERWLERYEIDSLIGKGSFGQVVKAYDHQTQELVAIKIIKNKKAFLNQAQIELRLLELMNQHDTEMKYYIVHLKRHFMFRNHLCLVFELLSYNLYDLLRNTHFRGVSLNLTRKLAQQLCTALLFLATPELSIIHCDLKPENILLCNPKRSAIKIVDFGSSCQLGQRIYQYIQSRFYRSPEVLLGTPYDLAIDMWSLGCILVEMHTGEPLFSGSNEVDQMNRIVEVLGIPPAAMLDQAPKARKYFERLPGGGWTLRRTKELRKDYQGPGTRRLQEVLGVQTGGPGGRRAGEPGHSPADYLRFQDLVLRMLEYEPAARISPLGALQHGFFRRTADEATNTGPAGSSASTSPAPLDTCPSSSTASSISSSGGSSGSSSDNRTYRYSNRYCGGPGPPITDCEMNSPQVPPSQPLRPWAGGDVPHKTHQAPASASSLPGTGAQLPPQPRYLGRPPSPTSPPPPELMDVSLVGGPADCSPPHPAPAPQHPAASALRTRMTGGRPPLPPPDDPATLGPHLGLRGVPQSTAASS
# [6] = target: Dual specificity tyrosine-phosphorylation-regulated kinase 1A (Homo sapiens, UniProt Q13627); test: Inhibition of human recombinant DYRK1A expressed in Escherichia coli using GRSRSRSRSRSR as substrate
# [7] = target: Dual specificity protein kinase CLK4 (Mus musculus, UniProt O35493); test: Inhibition of mouse recombinant CLK4 expressed in Escherichia coli using GRSRSRSRSRSR as substrate
# Dual specificity protein kinase CLK4, sequence (O35493 whole entry): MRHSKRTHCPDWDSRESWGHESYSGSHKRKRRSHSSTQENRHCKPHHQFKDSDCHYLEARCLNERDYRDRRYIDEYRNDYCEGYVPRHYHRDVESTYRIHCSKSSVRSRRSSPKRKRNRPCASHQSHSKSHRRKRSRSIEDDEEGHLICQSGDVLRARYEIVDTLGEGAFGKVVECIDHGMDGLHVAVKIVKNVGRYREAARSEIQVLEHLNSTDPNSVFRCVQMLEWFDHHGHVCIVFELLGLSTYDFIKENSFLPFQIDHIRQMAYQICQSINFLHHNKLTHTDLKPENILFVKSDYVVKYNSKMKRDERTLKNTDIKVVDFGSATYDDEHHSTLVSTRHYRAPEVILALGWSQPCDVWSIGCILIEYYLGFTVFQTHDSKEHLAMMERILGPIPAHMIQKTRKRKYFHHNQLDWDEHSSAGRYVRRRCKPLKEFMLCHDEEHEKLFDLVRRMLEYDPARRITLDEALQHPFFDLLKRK
# [8] = target: Dual specificity protein kinase CLK3 (Mus musculus, UniProt O35492); test: Inhibition of mouse recombinant CLK3 expressed in Escherichia coli using GRSRSRSRSRSR as substrate
# Dual specificity protein kinase CLK3, sequence (O35492 whole entry, the tested form may be a part): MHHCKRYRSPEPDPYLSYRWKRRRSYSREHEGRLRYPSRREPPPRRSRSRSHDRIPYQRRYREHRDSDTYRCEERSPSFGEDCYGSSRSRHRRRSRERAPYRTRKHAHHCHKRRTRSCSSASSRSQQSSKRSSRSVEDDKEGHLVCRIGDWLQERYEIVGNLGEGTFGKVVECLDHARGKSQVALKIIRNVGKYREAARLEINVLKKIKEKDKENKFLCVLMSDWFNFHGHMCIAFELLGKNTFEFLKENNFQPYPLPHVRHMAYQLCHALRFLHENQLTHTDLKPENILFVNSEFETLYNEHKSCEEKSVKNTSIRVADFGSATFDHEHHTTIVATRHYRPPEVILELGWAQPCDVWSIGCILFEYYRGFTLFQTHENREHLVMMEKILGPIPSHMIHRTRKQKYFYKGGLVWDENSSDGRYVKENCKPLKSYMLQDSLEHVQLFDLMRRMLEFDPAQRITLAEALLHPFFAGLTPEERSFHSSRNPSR
# How it was run: (§2)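 Human DYRKs and mouse CLKs were expressed in E. coli as GST fusions and purified on glutathione-agarose. Each was assayed with RS peptide substrate and [γ-33P]ATP in buffer D at 30 °C for 30 min. Phosphorylation was read on P81 filters by scintillation. Activity is given as % of maximal after blank subtraction, and IC50 was derived from dose-response curves.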
# [9] = target: Dual specificity protein kinase CLK2 (Mus musculus, UniProt O35491); test: Inhibition of mouse recombinant CLK2 expressed in Escherichia coli using GRSRSRSRSRSR as substrate; how it was run: as §2
# Dual specificity protein kinase CLK2, sequence (O35491 whole entry): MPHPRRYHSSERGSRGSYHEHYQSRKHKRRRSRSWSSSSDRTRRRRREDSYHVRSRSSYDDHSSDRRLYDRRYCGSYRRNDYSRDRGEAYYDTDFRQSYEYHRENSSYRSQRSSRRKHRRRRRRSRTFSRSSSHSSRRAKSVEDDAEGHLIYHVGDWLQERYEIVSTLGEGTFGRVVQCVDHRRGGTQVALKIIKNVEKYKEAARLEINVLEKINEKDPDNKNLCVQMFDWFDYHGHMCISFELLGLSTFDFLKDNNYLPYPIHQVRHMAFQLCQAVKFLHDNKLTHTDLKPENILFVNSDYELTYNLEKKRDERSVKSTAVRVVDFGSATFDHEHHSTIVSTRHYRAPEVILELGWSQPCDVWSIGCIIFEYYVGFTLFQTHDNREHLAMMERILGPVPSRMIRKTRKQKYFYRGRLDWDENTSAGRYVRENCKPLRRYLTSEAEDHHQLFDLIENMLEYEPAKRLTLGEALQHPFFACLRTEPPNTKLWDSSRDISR
# [10] = target: Dual specificity protein kinase CLK1 (Mus musculus, UniProt P22518); test: Inhibition of mouse recombinant CLK1 expressed in Escherichia coli using GRSRSRSRSRSR as substrate; how it was run: as §2
# Dual specificity protein kinase CLK1, sequence (P22518 whole entry): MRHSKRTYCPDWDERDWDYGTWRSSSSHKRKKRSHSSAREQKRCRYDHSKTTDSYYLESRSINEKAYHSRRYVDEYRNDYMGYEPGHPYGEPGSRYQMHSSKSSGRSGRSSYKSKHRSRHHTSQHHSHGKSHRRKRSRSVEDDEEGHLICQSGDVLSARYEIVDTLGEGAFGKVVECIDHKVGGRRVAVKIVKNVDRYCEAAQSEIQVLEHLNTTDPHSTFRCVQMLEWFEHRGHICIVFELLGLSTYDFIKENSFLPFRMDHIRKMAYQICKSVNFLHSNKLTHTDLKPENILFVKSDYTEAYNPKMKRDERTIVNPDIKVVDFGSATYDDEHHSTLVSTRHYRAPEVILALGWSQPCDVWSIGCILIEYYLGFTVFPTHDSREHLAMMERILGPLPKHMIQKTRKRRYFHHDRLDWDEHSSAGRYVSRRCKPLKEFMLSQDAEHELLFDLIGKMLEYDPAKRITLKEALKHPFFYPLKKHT
# [11] = Inhibition of porcine brain CK1delta/epsilon using RRKHAAIGpSAYSITA as substrate; set-up: species or system Sus scrofa
# How it was run: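 Native porcine brain CK1δ/ε was assayed with the CKS phosphopeptide substrate, [γ-33P]ATP and buffer D for 30 min at 30 °C. Product was captured on P81 paper and counted by scintillation. IC50 was calculated from dose-response curves, with activity as % of the no-inhibitor control.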
# CDK9/cyclin T1 = CDK9/cyclin T1 (Homo sapiens, UniProt P50750); test: Inhibition of human recombinant CDK9/cyclin T using YSPTSPSYSPTSPSYSPTSPSKKKK as substrate; type: protein-complex assay
# CDK9/cyclin T1, sequence (O60563 whole entry): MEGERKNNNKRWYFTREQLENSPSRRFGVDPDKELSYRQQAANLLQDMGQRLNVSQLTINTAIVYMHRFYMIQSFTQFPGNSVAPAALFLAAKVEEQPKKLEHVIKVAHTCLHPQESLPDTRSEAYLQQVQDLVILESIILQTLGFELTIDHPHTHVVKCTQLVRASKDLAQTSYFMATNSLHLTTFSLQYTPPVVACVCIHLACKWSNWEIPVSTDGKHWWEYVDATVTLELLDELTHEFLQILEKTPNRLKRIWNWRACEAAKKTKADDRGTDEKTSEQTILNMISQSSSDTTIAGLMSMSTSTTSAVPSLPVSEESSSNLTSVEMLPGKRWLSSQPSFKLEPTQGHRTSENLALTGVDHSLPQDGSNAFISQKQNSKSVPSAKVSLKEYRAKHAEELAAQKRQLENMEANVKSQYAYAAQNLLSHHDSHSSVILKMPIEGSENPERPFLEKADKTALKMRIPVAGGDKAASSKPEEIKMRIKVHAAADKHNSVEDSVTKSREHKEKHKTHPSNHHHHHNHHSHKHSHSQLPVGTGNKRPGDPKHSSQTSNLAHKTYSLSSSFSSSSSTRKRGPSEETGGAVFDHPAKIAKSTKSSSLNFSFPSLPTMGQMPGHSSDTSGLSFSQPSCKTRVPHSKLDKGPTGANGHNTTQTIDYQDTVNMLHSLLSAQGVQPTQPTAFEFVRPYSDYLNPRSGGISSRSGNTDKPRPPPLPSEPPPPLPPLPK
# CDK9/cyclin T1, sequence (P50750 whole entry): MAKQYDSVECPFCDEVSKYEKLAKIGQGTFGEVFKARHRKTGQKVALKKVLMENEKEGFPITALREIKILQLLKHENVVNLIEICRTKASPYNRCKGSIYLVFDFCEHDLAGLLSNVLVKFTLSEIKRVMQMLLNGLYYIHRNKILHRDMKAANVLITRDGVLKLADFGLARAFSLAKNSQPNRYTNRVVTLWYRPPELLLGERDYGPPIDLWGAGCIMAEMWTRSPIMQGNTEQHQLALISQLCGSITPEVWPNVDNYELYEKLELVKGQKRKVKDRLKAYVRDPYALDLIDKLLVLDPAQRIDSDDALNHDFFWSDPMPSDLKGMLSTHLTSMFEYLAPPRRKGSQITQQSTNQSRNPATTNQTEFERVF
# How it was run: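 CDK9/cyclin T was human recombinant, made in insect cells. It was run like the CDK1 radiometric assay: buffer D with [γ-33P]ATP, 30 min at 30 °C, CDK7/9 tide peptide substrate, P81 capture and scintillation counting. IC50 came from dose-response curves relative to a DMSO control.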
# [12] = target: Cyclin-dependent kinase 5/CDK5 activator 1 (Homo sapiens, UniProt Q00535); test: Inhibition of human recombinant CDK5/p25 using [gamma-33P]-ATP after 30 mins by scintillation counting; type: protein-complex assay
# Cyclin-dependent kinase 5/CDK5 activator 1, sequence (Q00535 whole entry): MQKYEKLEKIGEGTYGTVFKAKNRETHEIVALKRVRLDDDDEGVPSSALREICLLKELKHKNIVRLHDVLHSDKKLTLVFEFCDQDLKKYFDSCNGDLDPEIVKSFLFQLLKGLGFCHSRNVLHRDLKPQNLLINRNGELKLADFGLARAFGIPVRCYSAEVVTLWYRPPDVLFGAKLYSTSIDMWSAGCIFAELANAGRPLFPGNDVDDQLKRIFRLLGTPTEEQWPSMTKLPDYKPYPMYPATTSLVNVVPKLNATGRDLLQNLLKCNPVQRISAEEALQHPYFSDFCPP
# Cyclin-dependent kinase 5/CDK5 activator 1, sequence (Q15078 whole entry, further chain): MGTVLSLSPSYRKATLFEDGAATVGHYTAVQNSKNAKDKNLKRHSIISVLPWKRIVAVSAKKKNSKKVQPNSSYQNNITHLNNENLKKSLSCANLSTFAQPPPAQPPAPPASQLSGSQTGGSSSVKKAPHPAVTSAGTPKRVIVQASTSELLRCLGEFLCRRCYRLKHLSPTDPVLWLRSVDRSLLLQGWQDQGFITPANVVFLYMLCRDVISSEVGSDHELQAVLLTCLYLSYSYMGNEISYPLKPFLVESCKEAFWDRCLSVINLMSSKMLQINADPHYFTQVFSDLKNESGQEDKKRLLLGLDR
# CDK2/Cyclin A2 = CDK2/Cyclin A2 (Homo sapiens, UniProt P24941); test: Inhibition of human recombinant CDK2/cyclin A using [gamma-33P]-ATP after 30 mins by scintillation counting; type: protein-complex assay
# How it was run: (§3)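 Native starfish M-phase CDK1/cyclin B or human recombinant CDK2 or CDK5/p25 was incubated with histone H1 (1 mg/mL) and [γ-33P]ATP in buffer D (10 mM MgCl2, 1 mM EGTA, 1 mM DTT, 25 mM Tris/HCl, heparin) at 30 °C for 30 min. BSA was added except for CDK2. Reactions were spotted on P81 paper, washed in 1% phosphoric acid and counted by scintillation. Activity is expressed as % of the no-inhibitor control with blanks subtracted. IC50 was taken from dose-response curves.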
# [13] = Inhibition of M phase starfish oocytes CDK1/cyclin B using [gamma-33P]-ATP after 30 mins by scintillation counting; set-up: species or system Asteroidea; how it was run: as §3
SMILES,Activity (Mus musculus),Activity [1],IC50 [2],IC50 [3],IC50 [4],IC50 [5],IC50 [6],IC50 [7],IC50 [8],IC50 [9],IC50 [10],IC50 [11],IC50 (CDK9/cyclin T1),IC50 [12],IC50 (CDK2/Cyclin A2),IC50 [13]
NCCOCCOCCOCCOc1ccc(NC2=N/C(=C\c3ccc4c(c3)OCO4)C(=O)N2)cc1,Active,Active,0.2 µM,180 nM,130 nM,72 nM,0.028 µM,61 nM,0.55 µM,210 nM,61 nM,> 10 µM,3.7 µM,> 10 µM,> 10 µM,> 10 µM
O=C1NC(Nc2ccccc2)=N/C1=C\c1ccc2c(c1)OCO2,–,–,0.73 µM,–,–,–,–,–,3 µM,320 nM,35 nM,> 10 µM,> 10 µM,–,> 10 µM,> 10 µM
NCCOCCOCCOc1ccc(NC2=N/C(=C\c3ccccc3)C(=O)N2)cc1,Active,Active,40 µM,> 10000 nM,> 10000 nM,> 10000 nM,8.5 µM,> 10000 nM,> 10 µM,> 10000 nM,> 10000 nM,> 10 µM,> 10 µM,> 10 µM,> 10 µM,> 10 µM
NCCOCCOCCO,–,–,> 10 µM,> 10000 nM,> 10000 nM,> 10000 nM,> 10 µM,> 10000 nM,> 10 µM,> 10000 nM,> 10000 nM,> 10 µM,> 10 µM,> 10 µM,> 10 µM,> 10 µM
O=C1NC(Nc2ccccc2)=N/C1=C\c1ccccc1,–,–,> 100 µM,> 10000 nM,> 10000 nM,> 10000 nM,> 100 µM,> 10000 nM,> 10 µM,> 10000 nM,> 10000 nM,> 10 µM,> 10 µM,> 10 µM,> 10 µM,> 10 µM
NCCOCCOCCOc1ccc(NC2=N/C(=C\c3ccc4c(c3)OCO4)C(=O)N2)cc1,Active,Active,0.27 µM,200 nM,150 nM,110 nM,0.05 µM,81 nM,0.81 µM,280 nM,75 nM,> 10 µM,7.4 µM,> 10 µM,> 10 µM,> 10 µM
